In ChEMBL document CHEMBL1765085, “Cytotoxic and apoptosis-inducing activities of triterpene acids from Poria cocos” (J Nat Prod, 2011):

Columns and labels:
Format in all cases: functional, cell-based
OVCAR-3 = assay: Cytotoxicity in human OVCAR3 cells assessed as cell viability after 48 hrs by MTT assay; conditions: OVCAR-3, 48 h
Procedure, shortened: (§1)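 Growth conditions: RPMI 1640 for HL60, CRL1579, NIH:OVCAR-3, SK-BR-3, DU145 and PANC-1; D-MEM for A549; MEM for WI-38; all with 10% FBS and antibiotics, 37 °C, 5% CO2. Seeded at 3 × 10^3 cells/well (OVCAR-3 1 × 10^4), then treated 48 h with 10^-4 to 10^-6 M. MTT for 3 h, formazan dissolved in 0.04 M HCl/2-propanol, A570/630. IC50 (50% growth inhibition) from triplicates.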

HL-60 = assay: Cytotoxicity in human HL60 cells assessed as cell viability after 48 hrs by MTT assay; conditions: HL-60, 48 h; procedure, shortened: as §1
SK-BR-3 = assay: Cytotoxicity in human SK-BR-3 cells assessed as cell viability after 48 hrs by MTT assay; conditions: SK-BR-3, 48 h; procedure, shortened: as §1
PANC-1 = assay: Cytotoxicity in human PANC1 cells assessed as cell viability after 48 hrs by MTT assay; conditions: PANC-1, 48 h; procedure, shortened: as §1
[1] = Cytotoxicity in human AZ-521 cells assessed as cell viability after 48 hrs by MTT assay; conditions: AZ-521, 48 h
[2] = Cytotoxicity in human CRL1579 cells assessed as cell viability after 48 hrs by MTT assay; procedure, shortened: as §1
DU-145 = assay: Cytotoxicity in human DU145 cells assessed as cell viability after 48 hrs by MTT assay; conditions: DU-145, 48 h; procedure, shortened: as §1
A549 = assay: Cytotoxicity in human A549 cells assessed as cell viability after 48 hrs by MTT assay; conditions: A549, 48 h; procedure, shortened: as §1

SMILES | IC50 (OVCAR-3) [µM] | IC50 (HL-60) [µM] | IC50 (SK-BR-3) [µM] | IC50 (PANC-1) [µM] | IC50 [1] [µM] | IC50 [2] [µM] | IC50 (DU-145) [µM] | IC50 (A549) [µM]
C=C(C)[C@@H]1CCC2=C(CC[C@]3(C)[C@@H]([C@@H](CCC=C(C)C)C(=O)OC)[C@H](O)C[C@@]23C)[C@@]1(C)CCC(=O)OC [DIMETHYL PORICOATE G] | 26.3 | 8.8 | 4.3 | > 100 | 34.5 | 42.4 | > 100 | 66
C=C(CC[C@@H](CO)[C@H]1CC[C@@]2(C)C3=CC[C@@H](C(=C)C)[C@](C)(CCCO)C3=CC[C@]12C)C(C)C [PORICOTRIOL C] | 70.3 | 12.3 | 11 | 91.3 | 13.3 | 76.4 | 20.3 | 80
C=C(CC[C@@H](C(=O)OC)[C@H]1CC[C@@]2(C)C3=CC[C@@H](C(=C)C)[C@](C)(CCC(=O)OC)C3=CC[C@]12C)C(C)C [DIMETHYL PORICOATE C] | 23.6 | 2.4 | 23.9 | > 100 | 19.8 | 27.8 | > 100 | 83.8
C=C(CC[C@@H](CO)[C@H]1[C@H](O)C[C@@]2(C)C3=CC[C@H]4C(C)(C)[C@H](O)CC[C@]4(C)C3=CC[C@]12C)C(C)(C)O | > 100 | 2.5 | > 100 | > 100 | > 100 | 14 | > 100 | > 100
C=C(CC[C@@H](CO)[C@H]1CC[C@@]2(C)C3=CC[C@H]4C(C)(C)[C@@H](O)CC[C@]4(C)C3=CC[C@]12C)C(C)C | 6.4 | 6.7 | 11.7 | 22.6 | 12.5 | 2.8 | > 100 | 4
C=C(CC[C@@H](C(=O)OC)[C@H]1CC[C@@]2(C)C3=CC[C@H]4C(C)(C)C(=O)CC[C@]4(C)C3=CC[C@]12C)C(C)C | > 100 | 23.5 | 27.5 | > 100 | 53.4 | 20.9 | > 100 | 96.5
C=C(C)[C@@H]1CCC2=C(CC[C@]3(C)[C@@H]([C@@H](CCC=C(C)C)C(=O)O)[C@H](O)C[C@@]23C)[C@@]1(C)CCC(=O)O [PORICOIC ACID G] | > 100 |  | > 100 | > 100 | > 100 |  | > 100 | > 100
C=C(CC[C@@H](C(=O)O)[C@H]1[C@H](O)C[C@@]2(C)C3=C(CC[C@]12C)[C@@](C)(CCC(=O)O)[C@H](C(=C)C)CC3)C(C)C [PORICOIC ACID H] | > 100 |  | > 100 | > 100 | > 100 |  | > 100 | > 100
C=C(CC[C@@H](C(=O)OC)[C@H]1[C@H](O)C[C@@]2(C)C3=C(CC[C@]12C)[C@@](C)(CCC(=O)OC)[C@H](C(=C)C)CC3)C(C)C [DIMETHYL PORICOATE H] | 49.5 | 3.6 | 15.9 | 44.9 | 14.6 | 97.6 | 28.9 | 13.5
C=C(CC[C@@H](C(=O)O)[C@H]1[C@H](O)C[C@@]2(C)C3=CC[C@H]4C(C)(C)[C@H](O)CC[C@]4(C)C3=CC[C@]12C)C(C)(C)O | 9.5 |  | 62.3 | 67.4 | 51.5 |  | > 100 | 4
C=C(CC[C@@H](C(=O)OC)[C@H]1[C@H](O)C[C@@]2(C)C3=CC[C@@H](C(=C)C)[C@](C)(CCC(=O)OC)C3=CC[C@]12C)C(C)C [DIMETHYL PORICOATE A] | 91.8 | 18.2 | 32.2 | > 100 | 32.1 | > 100 | > 100 | 79.6
C=C(CC[C@@H](C(=O)O)[C@H]1CC[C@@]2(C)C3=CC[C@@H](C(=C)C)[C@](C)(CCC(=O)O)C3=CC[C@]12C)C(C)C [PORICOIC ACID C] | 53.1 | 25.9 | 23.9 | 68.9 | 45.9 | > 100 | 14.5 | 27
C=C(C)[C@@H]1CCC2=C(CC[C@]3(C)[C@@H]([C@H](CO)CCC=C(C)C)[C@H](O)C[C@@]23C)[C@@]1(C)CCCO [PORICOTRIOL G] | 43.5 | 7.5 | 13 | 17.9 | 13.4 | 11.6 | > 100 | 11
C=C(CC[C@@H](CO)[C@H]1[C@H](O)C[C@@]2(C)C3=C(CC[C@]12C)[C@@](C)(CCCO)[C@H](C(=C)C)CC3)C(C)C | > 100 | 2.9 | 51.3 | > 100 | > 100 | 9.9 | > 100 | 41.2
C=C(CC[C@@H](C(=O)O)[C@H]1[C@H](O)C[C@@]2(C)C3=CC[C@@H](C(=C)C)[C@](C)(CCC(=O)O)C3=CC[C@]12C)C(C)C [PORICOIC ACID A] | > 100 |  | > 100 | > 100 | > 100 |  | > 100 | > 100
C=C(CC[C@@H](C(=O)OC)[C@H]1[C@H](O)C[C@@]2(C)C3=CC[C@H]4C(C)(C)[C@H](O)CC[C@]4(C)C3=CC[C@]12C)C(C)(C)O | 67.5 | 6.9 | 27.5 | 71.3 | 14.4 | 76.5 | 28.9 | 41.4
C=C(CCC(C(=O)O)[C@H]1CC[C@@]2(C)C3=CC[C@H]4C(C)(C)C(=O)CC[C@]4(C)C3=CC[C@]12C)C(C)C (stereo not given in full) [DEHYDROEBURICONIC ACID] | 37.7 | 29.2 | 12.2 | 5.5 | > 100 | 89.7 | > 100 | 10
O=c1[nH]cc(F)c(=O)[nH]1 [FLUOROURACIL] | > 100 | 9.5 | > 100 | 54.1 | > 100 | > 100 | > 100 | 
